Measurements published in ChEMBL document CHEMBL3232883, “Triaryl-substituted Schiff bases are high-affinity subtype-selective ligands for the estrogen receptor” (J Med Chem, 2014).
Active and inactive are the calls of the source. No cut-off for these calls is given here.

Experiments:
Homo sapiens = species: Homo sapiens; assay: Selectivity ratio of RBA for human full length ERbeta to RBA for human full-length ERalpha
Estrogen receptor beta [1] = molecular target: T1, Estrogen receptor beta (Homo sapiens, UniProt Q92731); assay: Agonist activity at ERbeta (unknown origin) expressed in human HepG2 cells assessed as transcriptional activation after 24 hrs by ERE-luciferase reporter gene assay relative to 17beta-estradiol; type: cell-based
Method in brief: (§1)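 HepG2 cells were cotransfected with a 3×ERE-luciferase reporter (10 μg) plus an ERα or ERβ expression vector (1.6 μg) per 10 cm dish. The next day they were replated at 20 000 cells/well in phenol red-free medium with 10% charcoal-dextran-stripped FBS and held overnight. Cells were then dosed over a 12-point range of 10 μM to 100 pM. Luciferase was read after 24 h, with DMSO set as 0% and the top of the E2 curve as 100%.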

Estrogen receptor beta [2] = molecular target: T1, Estrogen receptor beta; assay: Displacement of [3H]-estradiol from human full-length ERbeta after 18 to 24 hrs by competitive radiometric binding assay relative to estradiol
Estrogen receptor beta [3] = molecular target: T1, Estrogen receptor beta; assay: Antagonist activity at ERbeta (unknown origin) expressed in human HepG2 cells assessed as inhibition of 17beta-estradiol-induced transcriptional activation after 24 hrs by ERE-luciferase reporter gene assay; type: cell-based
Method in brief: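 ERβ-transfected, steroid-deprived HepG2 cells carrying a 3×ERE-luciferase reporter were co-treated with 10 nM estradiol and test ligand over a range of 10 μM to 100 pM. Luciferase was read after 24 h, with each plate normalized to DMSO (0%) and the maximal E2 response (100%). IC50 and % efficacy were derived from the dose curves.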

Estrogen receptor beta [4] = molecular target: T1, Estrogen receptor beta; assay: Agonist activity at ERbeta (unknown origin) expressed in human HepG2 cells assessed as transcriptional activation after 24 hrs by ERE-luciferase reporter gene assay; type: cell-based
Method in brief: (§2)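 HepG2 cells were grown in DMEM with 10% FBS and transfected with a 3×ERE-luciferase reporter plus an ERα or ERβ expression vector. The next day cells were moved to phenol red-free medium with 10% charcoal-dextran-stripped FBS, plated at 20 000 cells/well and left overnight. Ligand was then added as a 12-point dose curve from 10 μM to 100 pM. Luciferase was read after 24 h, normalized to DMSO as 0% and the top of the E2 curve as 100%.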

HepG2 = assay: Agonist activity at ERalpha (unknown origin) harboring N-terminal AF1 domain deleted mutant expressed in human HepG2 cells assessed as transcriptional activation after 24 hrs by ERE-luciferase reporter gene assay; type: cell-based
Estrogen receptor = molecular target: T2, Estrogen receptor (Homo sapiens, UniProt P03372); assay: Agonist activity at ERalpha (unknown origin) expressed in human HepG2 cells assessed as transcriptional activation after 24 hrs by ERE-luciferase reporter gene assay; type: cell-based; method in brief: as §2
T2 sequence (P03372 whole entry): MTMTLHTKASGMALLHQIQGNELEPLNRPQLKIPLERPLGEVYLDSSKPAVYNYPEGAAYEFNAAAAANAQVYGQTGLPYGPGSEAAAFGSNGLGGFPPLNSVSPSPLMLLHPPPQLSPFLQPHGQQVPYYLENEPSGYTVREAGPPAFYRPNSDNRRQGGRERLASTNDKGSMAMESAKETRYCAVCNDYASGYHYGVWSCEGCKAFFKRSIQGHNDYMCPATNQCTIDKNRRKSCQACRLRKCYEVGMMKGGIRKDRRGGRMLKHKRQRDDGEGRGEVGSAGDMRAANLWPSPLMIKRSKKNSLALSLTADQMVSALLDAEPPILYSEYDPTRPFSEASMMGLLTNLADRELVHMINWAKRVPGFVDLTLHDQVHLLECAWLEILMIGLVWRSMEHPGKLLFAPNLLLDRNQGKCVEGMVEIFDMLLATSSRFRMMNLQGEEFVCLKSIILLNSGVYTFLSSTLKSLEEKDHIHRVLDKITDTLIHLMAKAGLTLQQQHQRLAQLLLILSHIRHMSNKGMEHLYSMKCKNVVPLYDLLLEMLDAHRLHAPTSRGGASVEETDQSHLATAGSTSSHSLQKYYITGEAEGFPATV

[5] = molecular target: T3, Estrogen receptor (Homo sapiens) (UniProt P03372); assay: Displacement of [3H]-estradiol from human full-length ERalpha after 18 to 24 hrs by competitive radiometric binding assay relative to estradiol
T3 sequence (whole entry): T2 sequence (P03372 whole entry)

[6] = molecular target: T3, Estrogen receptor (Homo sapiens); assay: Agonist activity at ERalpha (unknown origin) expressed in human HepG2 cells assessed as transcriptional activation after 24 hrs by ERE-luciferase reporter gene assay relative to 17beta-estradiol; type: cell-based; method in brief: as §1
[7] = molecular target: T3, Estrogen receptor (Homo sapiens); assay: Antagonist activity at ERalpha (unknown origin) expressed in human HepG2 cells assessed as inhibition of transcriptional activation after 24 hrs by ERE-luciferase reporter gene assay relative to 17beta-estradiol; type: cell-based
Method in brief: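 Antagonist mode used HepG2 cells cotransfected with a 3×ERE-luciferase reporter plus an ERα expression vector and steroid-deprived in phenol red-free medium with 10% charcoal-dextran-stripped FBS. Cells received 10 nM estradiol together with increasing compound concentrations across a 10 μM to 100 pM dose curve. Luciferase was measured after 24 h and normalized to DMSO (0%) and the top of the E2 curve (100%).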

T1 sequence (Q92731 whole entry): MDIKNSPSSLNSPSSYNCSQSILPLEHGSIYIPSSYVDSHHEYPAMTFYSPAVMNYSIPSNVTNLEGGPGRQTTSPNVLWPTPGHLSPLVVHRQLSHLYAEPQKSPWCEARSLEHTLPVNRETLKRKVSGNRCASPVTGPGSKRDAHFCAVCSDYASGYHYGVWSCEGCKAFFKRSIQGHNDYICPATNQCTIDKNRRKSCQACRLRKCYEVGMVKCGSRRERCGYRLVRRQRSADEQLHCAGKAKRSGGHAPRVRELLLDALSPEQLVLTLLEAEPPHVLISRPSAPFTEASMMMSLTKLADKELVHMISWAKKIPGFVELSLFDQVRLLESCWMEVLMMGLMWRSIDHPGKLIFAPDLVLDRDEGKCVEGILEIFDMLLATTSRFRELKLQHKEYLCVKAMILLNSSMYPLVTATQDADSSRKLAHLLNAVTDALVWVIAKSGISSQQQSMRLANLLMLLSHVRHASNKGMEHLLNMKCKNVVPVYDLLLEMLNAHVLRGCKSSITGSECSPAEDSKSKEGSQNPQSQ

| SMILES | Selectivity ratio (Homo sapiens) | Efficacy (Estrogen receptor beta [1]) | RBA (Estrogen receptor beta [2]) | IC50 (Estrogen receptor beta [3]) | EC50 (Estrogen receptor beta [4]) | Activity (HepG2) | EC50 (Estrogen receptor) | RBA [5] | Efficacy [6] | Efficacy [7] |
| --- | --- | --- | --- | --- | --- | --- | --- | --- | --- | --- |
| Oc1ccc(/C(=N\c2ccc(Cl)cc2)c2ccc(O)cc2O)cc1 | 2.5 | 19% | 38.1% | 180 nM | 385 nM | inactive | 4 nM | 15.5% | 114% | 123% |
| Oc1ccc(C(=Nc2ccccc2Cl)c2ccc(O)cc2)cc1 | 1.5 | 37% | 97% | 19 nM |  | inactive | 1 nM | 62.8% | 104% | 83% |
| Oc1ccc(C(=Nc2cccc(C(F)(F)F)c2)c2ccc(O)cc2)cc1 | 4.2 | 3% | 139% | 24 nM |  | inactive | 23 nM | 33.4% | 89% | 104% |
| Oc1ccc(/C(=N\c2ccccc2)c2ccc(O)cc2O)cc1 | 1.3 | 25% | 18.5% | 6 nM | 628 nM |  | 7 nM | 14.6% | 102% | 134% |
| Oc1ccc(/C(=N\c2cccc(C(F)(F)F)c2)c2ccc(O)cc2O)cc1 | 2.6 | 11% | 72.1% | 28 nM |  | inactive | 57 nM | 28.2% | 100% | 95% |
| COc1ccc(/N=C(\c2ccccc2)c2ccc(O)cc2O)cc1 | 0.49 |  | 5.55% |  |  |  |  | 11.3% |  |  |
| Oc1ccc(/N=C/c2ccccc2O)cc1 |  |  | < 3% |  |  |  |  | < 3% |  |  |
| Cc1ccc(/N=C(\c2ccc(O)cc2)c2ccc(O)cc2O)cc1 | 1.9 | 20% | 17.1% | 241 nM | 10900 nM | inactive | 16 nM | 9.12% | 103% | 122% |
| Cc1cccc(/N=C(\c2ccc(O)cc2)c2ccc(O)cc2O)c1 | 2.5 | 9% | 38.1% | 51 nM |  | inactive | 14 nM | 15.3% | 95% | 101% |
| Oc1ccc(C(=Nc2ccc(F)cc2)c2ccc(O)cc2)cc1 | 2.3 | 10% | 45.6% | 7 nM |  | inactive | 2 nM | 19.7% | 114% | 113% |
| Cc1ccccc1/N=C(\c1ccc(O)cc1)c1ccc(O)cc1O | 0.9 | 31% | 45.1% | 16 nM | 2 nM | inactive |  | 53.3% | 111% | 100% |
| COc1ccc(/C(=N\c2ccc(O)cc2)c2ccc(O)cc2O)cc1 | 3.2 |  | 39.2% |  |  |  |  | 11.9% |  |  |
| Oc1ccc(/C(=N\c2cccc(Cl)c2)c2ccc(O)cc2O)cc1 | 1.6 | 15% | 61.6% | 67 nM |  | inactive | 15 nM | 37.6% | 117% | 118% |
| Oc1ccc(C(=Nc2ccc(Cl)cc2)c2ccc(O)cc2)cc1 | 2.6 | 9% | 127% | 9 nM |  | inactive | 2 nM | 49.2% | 114% | 138% |
